Values after ≈ are worked out from the molar mass of the structure shown. Active and inactive are the calls of the source. The rule behind the calls is not given here.
What was measured:
[1] = target: Neuronal acetylcholine receptor subunit alpha-7 (Rattus norvegicus) (UniProt Q05941); assay: (§1) Positive allosteric modulatory activity at rat alpha7 nAChR expressed in GH4C1 cells assessed as potentiation of acetylcholine response at -70 mV holding potential preincubated for 30 secs followed by co-application with acetylcholine by manual patch clamp assay; type: cell-based
Neuronal acetylcholine receptor subunit alpha-7 (Rattus norvegicus), sequence (Q05941 whole entry): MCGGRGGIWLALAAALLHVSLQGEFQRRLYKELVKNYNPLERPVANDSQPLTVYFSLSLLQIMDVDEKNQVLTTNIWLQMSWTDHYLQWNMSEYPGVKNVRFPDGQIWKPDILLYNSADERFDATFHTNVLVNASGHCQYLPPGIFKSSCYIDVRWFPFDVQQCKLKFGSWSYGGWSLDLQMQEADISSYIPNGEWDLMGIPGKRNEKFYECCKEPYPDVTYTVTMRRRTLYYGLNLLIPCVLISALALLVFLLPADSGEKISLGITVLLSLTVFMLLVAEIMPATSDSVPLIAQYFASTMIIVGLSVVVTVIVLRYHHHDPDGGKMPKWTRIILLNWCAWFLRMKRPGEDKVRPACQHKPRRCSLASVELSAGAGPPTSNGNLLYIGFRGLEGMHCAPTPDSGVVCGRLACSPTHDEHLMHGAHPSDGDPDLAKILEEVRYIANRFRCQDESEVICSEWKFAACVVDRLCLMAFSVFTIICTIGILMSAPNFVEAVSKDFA
Summary of the method: (§2)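 Conventional manual patch-clamp with a fast-application system on stable GH4C1 cells expressing rat α7 nAChR; currents evoked by acetylcholine with and without test compound; peak-current change relative to acetylcholine alone gives potentiation (P₃ at 3 μM; concentration–response for EC₅₀ and Pmax).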

[2] = target: Neuronal acetylcholine receptor subunit alpha-7 (Rattus norvegicus, UniProt Q05941); assay: as §1; type: cell-based; summary of the method: as §2
Neuronal acetylcholine receptor subunit alpha-7, sequence (Q05941 whole entry): as above

[3] = target: Cytochrome P450 2C9 (Homo sapiens, UniProt P11712); assay: Inhibition of CYP2C9 (unknown origin); type: ADME
Cytochrome P450 2C9, sequence (P11712 whole entry): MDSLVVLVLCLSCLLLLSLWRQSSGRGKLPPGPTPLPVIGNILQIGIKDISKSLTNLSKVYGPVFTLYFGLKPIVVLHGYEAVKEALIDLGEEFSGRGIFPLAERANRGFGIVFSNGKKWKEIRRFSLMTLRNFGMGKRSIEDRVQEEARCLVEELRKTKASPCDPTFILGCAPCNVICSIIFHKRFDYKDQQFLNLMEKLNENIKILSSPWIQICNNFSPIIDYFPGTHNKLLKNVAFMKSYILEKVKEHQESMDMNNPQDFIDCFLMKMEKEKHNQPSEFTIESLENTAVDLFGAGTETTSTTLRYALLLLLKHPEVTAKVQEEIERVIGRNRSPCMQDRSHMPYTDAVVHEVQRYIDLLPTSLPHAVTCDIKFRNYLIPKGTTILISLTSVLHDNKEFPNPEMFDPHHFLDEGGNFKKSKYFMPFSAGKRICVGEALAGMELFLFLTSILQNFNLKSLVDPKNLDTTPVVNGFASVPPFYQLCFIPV

[4] = Solubility of the compound at pH 2; type: physicochemical; details: buffer
[5] = target: Neuronal acetylcholine receptor subunit alpha-7 (Rattus norvegicus) (UniProt Q05941); assay: Positive allosteric modulator activity at rat alpha7 nAChR expressed in GH4C1 cells assessed as potentiation of acetylcholine response at 3 uM at -70 mV holding potential preincubated for 30 secs followed by co-application with acetylcholine by automated patch clamp assay; type: cell-based
Summary of the method: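 Automated planar patch clamp on stable GH4C1 (rat) cell lines expressing rat α7 nAChR; test compound at 3 μM with an EC₂₀ acetylcholine challenge; percent change in peak current versus acetylcholine alone taken as P₃.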

[6] = target: Cytochrome P450 2C19 (Homo sapiens, UniProt P33261); assay: Inhibition of CYP2C19 (unknown origin); type: ADME
Cytochrome P450 2C19, sequence (P33261 whole entry): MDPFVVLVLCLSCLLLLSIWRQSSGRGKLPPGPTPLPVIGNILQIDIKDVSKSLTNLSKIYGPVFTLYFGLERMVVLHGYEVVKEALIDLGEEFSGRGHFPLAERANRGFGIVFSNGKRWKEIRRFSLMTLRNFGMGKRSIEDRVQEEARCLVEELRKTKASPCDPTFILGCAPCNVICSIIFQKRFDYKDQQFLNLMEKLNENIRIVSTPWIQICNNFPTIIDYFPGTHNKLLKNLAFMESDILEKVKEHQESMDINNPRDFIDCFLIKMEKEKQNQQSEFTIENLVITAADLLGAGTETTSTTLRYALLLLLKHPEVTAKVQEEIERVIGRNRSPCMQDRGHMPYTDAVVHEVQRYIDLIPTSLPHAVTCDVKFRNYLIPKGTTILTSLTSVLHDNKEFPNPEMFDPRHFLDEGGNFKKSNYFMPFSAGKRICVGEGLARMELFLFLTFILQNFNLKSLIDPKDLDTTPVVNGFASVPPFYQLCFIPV

[7] = target: Neuronal acetylcholine receptor subunit alpha-7 (Rattus norvegicus) (UniProt Q05941); assay: Agonist activity at rat alpha7 nAChR expressed in GH4C1 cells assessed as current response at 3 uM at -70 mV holding potential by manual patch clamp assay; type: cell-based
Summary of the method: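 Manual patch clamp with fast application on stable GH4C1 cells expressing α7 nAChR; test compound applied without acetylcholine to look for evoked currents.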

[8] = Stability in human liver microsomes assessed as hepatic extraction ratio at 1 uM measured for 45 mins by LC-MS/MS analysis; type: ADME, Microsome; details: read-out: ERH
[9] = Solubility of the compound at pH 6.5; type: physicochemical; details: buffer
[10] = tested on: Mus musculus; assay: Reversal of scopolamine-induced memory impairment in mouse assessed as spontaneous alteration at 3 to 30 mg/kg, po administered with compond and scopolamine at 60 mins and 30 mins respectively prior to test by T-maze test; type: functional, organism-based
Summary of the method: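 Mouse T-maze continuous alternation task; reversal of scopolamine-induced loss of spontaneous alternation after ip or oral doses of 3 and 30 mg/kg; significant doses reported.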

[11] = Stability in mouse liver microsomes assessed as hepatic extraction ratio at 1 uM measured for 45 mins by LC-MS/MS analysis; type: ADME, Microsome; details: read-out: ERH
[12] = target: Neuronal acetylcholine receptor subunit alpha-7 (Rattus norvegicus) (UniProt Q05941); assay: Positive allosteric modulatory activity at rat alpha7 nAChR expressed in GH4C1 cells assessed as potentiation of peak current at -70 mV holding potential preincubated for 30 secs followed by co-application with acetylcholine by manual patch clamp assay relative to acetylcholine-induced peak current; type: cell-based; summary of the method: as §2

- Activity [1]: Dose-dependent effect
- EC50 [2]: 25 nM
- IC50 [3]: > 10 µM
- solubility [4]: 1.6 to 3.1 µg/mL (≈ 4.05 to 7.85 µM)
- Activity [5]: 7900%
- IC50 [6]: > 10 µM
- inhibition [7]: inactive
- hepatic extraction ratio at 0.75 h, 1 µM [8]: 0.64
- solubility [9]: > 100 µg/mL
- hepatic extraction ratio at 0.75 h, 1 µM [11]: 0.82
- Emax [12]: 650%
SMILES: COc1ccc(Cl)cc1NCC1C(c2ccc(S(N)(=O)=O)cc2)C1(C)C (racemic)
- inhibition [10]: Active

From ChEMBL document CHEMBL4364238, “Discovery of BNC375, a Potent, Selective, and Orally Available Type I Positive Allosteric Modulator of α7 nAChRs” (ACS Med Chem Lett, 2019)
